In experiment [1] the target is T1, Neutrophil elastase (Homo sapiens) (UniProt P08246).
T1 sequence (whole entry): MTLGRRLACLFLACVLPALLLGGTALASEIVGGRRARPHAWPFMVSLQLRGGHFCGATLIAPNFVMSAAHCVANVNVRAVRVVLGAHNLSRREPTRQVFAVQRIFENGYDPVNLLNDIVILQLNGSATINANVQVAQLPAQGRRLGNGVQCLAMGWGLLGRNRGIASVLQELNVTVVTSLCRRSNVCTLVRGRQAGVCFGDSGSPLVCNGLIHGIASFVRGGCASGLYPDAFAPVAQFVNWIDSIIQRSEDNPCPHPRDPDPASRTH
Nature of the experiment: Inhibition of human neutrophil elastase at inhibitor to enzyme ratio of 500 after 30 mins. In outline: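 HNE treated with inhibitor for 30 min at [I]/[E] ratio 500. Residual activity then measured with MeOSuc-AAPV-pNA in 0.1 M HEPES/0.5 M NaCl pH 7.25, reading absorbance at 410 nm.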

Experiment [2] has as its target T1, Neutrophil elastase (Homo sapiens). The experiment is described as follows: Inhibition of human neutrophil elastase assessed as ratio of observed rate constant to drug concentration by incubation method. Further details: unit not given here. In outline:
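HNE incubated with excess inhibitor in 0.1 M HEPES/0.5 M NaCl pH 7.25 with DMSO in a constant-temperature bath (stocks: 70 μM enzyme, 3.5 mM inhibitor). Aliquots taken over time and assayed with MeOSuc-AAPV-pNA, read at 410 nm for 60 s. kobs taken from ln([E]t/[E]0) = −kobs·t; reported as kobs/[I].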

Experiment [3] has as its target T2, Myeloblastin (Homo sapiens) (UniProt P24158).
T2 sequence (whole entry): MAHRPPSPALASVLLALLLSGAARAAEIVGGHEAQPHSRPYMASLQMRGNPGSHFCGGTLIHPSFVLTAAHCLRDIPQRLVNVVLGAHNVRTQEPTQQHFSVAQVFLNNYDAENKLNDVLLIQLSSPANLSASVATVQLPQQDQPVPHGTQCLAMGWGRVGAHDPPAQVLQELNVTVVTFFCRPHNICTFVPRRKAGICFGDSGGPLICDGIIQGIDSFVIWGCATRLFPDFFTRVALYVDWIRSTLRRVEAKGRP
Nature of the experiment: Inhibition of human PR3 at inhibitor to enzyme ratio of 500 after 30 mins. In short, it runs like this:
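PR3 (34.5 nM final, from 0.1 M phosphate pH 6.50 stock) preincubated 30 min with inhibitor at [I]/[E] 500 (8.62 μM final). Buffer 0.1 M HEPES/0.5 M NaCl pH 7.25 with DMSO and DTNB. Substrate Boc-Ala-Ala-NVa-SBzl; absorbance read at 410 nm for 2 min. % remaining activity = (v/v0)×100 against a DMSO-only run; duplicate or triplicate.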

Experiment [4] has as its target T1, Neutrophil elastase (Homo sapiens). Nature of the experiment: Irreversible inhibition of human neutrophil elastase at 37 uM. The settings on record: TDE = time-dependent effect. In outline:
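Inhibitor (37 μM) incubated with HNE (700 nM) in 0.1 M HEPES/0.5 M NaCl pH 7.25, 1% DMSO. Aliquots taken over time and assayed with MeOSuc-AAPV-pNA at 410 nm. Results plotted as percent remaining activity versus time.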

Experiment [5] has the same target. Nature of the experiment: Inhibition of human neutrophil elastase assessed as ratio of kinact to Ki by progressive curve method. In short, it runs like this: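 Progress curves run with 10 nM HNE and 105 μM MeOSuc-AAPV-pNA in 0.1 M HEPES/0.5 M NaCl pH 7.25, 2.5% DMSO, over several [I]/[E] ratios. p-Nitroaniline release followed continuously at 410 nm. kobs obtained by nonlinear fit of A vs t; kobs/[I] corrected for substrate concentration to give kinact/KI. Duplicate determinations.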

Structures are written as SMILES. Activity calls are given as the source filed them. The rule behind the calls is not given here.

As for `CCC[C@H]1C(=O)N(C(CCC(=O)OC)Sc2ccc(N)cc2)S(=O)(=O)N1C` (stereo partly drawn), in experiment [1], the inhibition entry was “Active”. Also, the Ratio in experiment [2] turned out to be 110. The inhibition result in experiment [3] is “inactive”.
The corresponding values for `CCC[C@H]1C(=O)N(C(CCC(=O)OC)Sc2ccc(F)cc2)S(=O)(=O)N1C` (stereo partly drawn) are “Active”, 320 and “inactive”.
Turning to `CCC[C@H]1C(=O)N(C(CCC(=O)OC)Sc2ccc(NC(=O)c3ccccc3C(=O)O)cc2)S(=O)(=O)N1C` (stereo partly drawn), the inhibition result in experiment [1] was “Active”. For the same molecule, the Ratio in experiment [2] is 260. Also, in experiment [3], the inhibition result is “inactive”.
In the case of `COC(=O)CCC(Sc1ccc(Cl)cc1)N1C(=O)[C@H](CC(C)C)N(C)S1(=O)=O` (stereo partly drawn), the Activity result in experiment [4] is “tde”. Also, in experiment [1], the inhibition result is “Active”. The Ratio in experiment [5] was determined as 4580. Also, the inhibition result in experiment [3] was “inactive”.
With `CCC[C@H]1C(=O)N(C(CCC(=O)OC)Sc2ccc(NC(=O)NCCc3ccccc3)cc2)S(=O)(=O)N1C` (stereo partly drawn), in experiment [1], the inhibition entry is “Active”. The Ratio in experiment [2] was 150. Also, the inhibition entry in experiment [3] was “inactive”.
The corresponding values for `CCC[C@H]1C(=O)N(C(CCC(=O)OC)Sc2ccc(OC)cc2)S(=O)(=O)N1C` (stereo partly drawn) are “Active”, 70 and “inactive”.
Taken in the same sequence, the figures for `CCC[C@H]1C(=O)N(C(CCC(=O)OC)Sc2ccc(NC(=O)OC(C)(C)C)cc2)S(=O)(=O)N1C` (stereo partly drawn) were “Active”, 170 and “inactive”.
For `CCC[C@H]1C(=O)N(C(CCC(=O)OC)Sc2ccc(NC(=O)CCC(=O)O)cc2)S(=O)(=O)N1C` (stereo partly drawn), the inhibition result in experiment [1] is “Active”. Besides, the Ratio in experiment [2] stood at 300. For the same molecule, the inhibition result in experiment [3] was “inactive”.
Taken in the same sequence, the figures for `CCC[C@H]1C(=O)N(C(CCC(=O)OC)Sc2ccc(Cl)cc2)S(=O)(=O)N1C` (stereo partly drawn) were “Active”, 20 and “inactive”.

These data come from ChEMBL document CHEMBL1136882, “Mechanism-based inhibitors of serine proteases with high selectivity through optimization of S' subsite binding” (Bioorg Med Chem, 2009).
